Drawing on ChEMBL document CHEMBL3872205, “Design, synthesis and evaluation of novel potent angiotensin II receptor 1 antagonists” (Eur J Med Chem, 2016), this text covers IC50, Ki and Activity for 7 molecules.

A short description of experiment [1]: Displacement of 125I-Ang2 from AT1 receptor in SPF Sprague-Dawley rat vascular smooth muscle cell membranes after 150 mins by gamma counting method. Put shortly: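 Primary aortic VSMCs from SPF Sprague-Dawley rats, obtained by explant culture in DMEM/10% FBS and identified by SM α-actin staining; passages 3–6. Whole cells (10^6/well) incubated with 125I-Ang II (diluted to 0.2 nM) and compound at final 10^-12–10^-6 M, 4 °C for 150 min. Washed, lysed in 0.1 M NaOH, γ-counted. IC50 from nonlinear fit of competition curves.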
A general note: Displacement assays read how much labelled ligand stays bound in the presence of the test substance.

In experiment [2] the test system is Rattus norvegicus. As to the kind of experiment: Antihypertensive activity in spontaneous hypertensive rat model assessed as reduction in mean blood pressure at 15 mg/kg, po measured up to 24 hrs. It counts as functional, organism-based. A digest of the protocol:
(§1)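 Male SHRs (250 ± 20 g) were randomized, 6 per group. Compound was suspended in 0.5% sodium carboxymethyl cellulose and given orally; vehicle-only negative control. Mean blood pressure was calculated as (SBP − DBP)/3 + DBP from systolic and diastolic readings over the time course. Data are mean ± SD, with p < 0.05 taken as significant.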

For experiment [3], the system named is Rattus norvegicus. As to the kind of experiment: Antihypertensive activity in spontaneous hypertensive rat model assessed as reduction in mean blood pressure at 15 mg/kg, po after 3 hrs. It counts as functional. Put shortly: as §1
The test system of experiment [4] is Rattus norvegicus. As to the kind of experiment: Antihypertensive activity in spontaneous hypertensive rat model assessed as reduction in mean blood pressure at 15 mg/kg, po after 12 hrs. It counts as functional, organism-based. A digest of the protocol:
as §1

Molecules are shown by their SMILES. pIC50, pKi: −log10 of the molar value. The source made the active and inactive calls. The calls are words filed in the database; no cut-off is given here.

What is called pIC50 is −log10 of the IC50, conventionally taken in molar units. As usually defined, the pKi is −log10 of the Ki, conventionally taken in molar units. In experiment [1], `CCCCC1=NC2(CCCC2)C(=O)N1Cc1ccc(-c2ccccc2-c2nnn[nH]2)cc1` [IRBESARTAN] had a negative-log IC50 (pIC50) of 8.84 and a pKi of 8.98. The result in the experiment on Rattus norvegicus [2] was Active.
In experiment [1], `CCCCC1=NC2(CCCC2)C(=O)N1Cc1cccc2c1ccn2-c1ccccc1-c1nnn[nH]1` showed a negative-log IC50 (pIC50) of 8.52 and a pKi of 8.66. Besides, in the experiment on Rattus norvegicus [3], the Activity was 40.57 mmHg. For the same molecule, the result in the experiment on Rattus norvegicus [4] was Active.
In experiment [1], `CCCC1=NC2(CCCC2)C(=O)N1Cc1cccc2c1ccn2-c1ccccc1-c1nnn[nH]1` gave a pIC50 of 8.11 and a negative-log Ki (pKi) of 8.25. Besides, in the experiment on Rattus norvegicus [2], the outcome was Active.
As to `CCCC1=NC2(CCCC2)C(=O)N1Cc1ccc2c(ccn2-c2ccccc2-c2nnn[nH]2)c1`, in experiment [1], the negative-log IC50 (pIC50) is 8.15 and the negative logarithm of the Ki (pKi) was 8.29. Moreover, in the experiment on Rattus norvegicus [2], the outcome was Active.
Regarding `CCCCCC1=NC2(CCCC2)C(=O)N1Cc1ccc2c(ccn2-c2ccccc2-c2nnn[nH]2)c1`, in experiment [1], the negative-log IC50 (pIC50) is 8.27 and the pKi is 8.47. In the experiment with Rattus norvegicus [2], the outcome was Active.
As to `CCCCCCC1=NC2(CCCC2)C(=O)N1Cc1ccc2c(ccn2-c2ccccc2-c2nnn[nH]2)c1`, in experiment [1], the pIC50 is 8.21 and the pKi was 8.33.
Take `CCCCCC1=NC2(CCCC2)C(=O)N1Cc1cccc2c1ccn2-c1ccccc1-c1nnn[nH]1`: in experiment [1], the negative logarithm of the IC50 (pIC50) is 8.21 and the negative logarithm of the Ki (pKi) is 8.33. In addition, the outcome in the experiment with Rattus norvegicus [2] was Active.
